Measured values of several laboratories.
Each line is one published result; the experiments were not run side by side.
Effect on: microbial growth

| Compound | organism | assay | test system | setting | MIC |
| --- | --- | --- | --- | --- | --- |
| CC(=O)NCN1N=C(C)C(=NNn2c(-c3ccccc3)nc3ccccc3c2=O)C1=O | Vibrio cholerae | broth dilution |  | 24 h | 59.9 µM |
| O=C(CCCCCCCCCCOc1ccccc1)CP(=O)(O)O | Bacillus anthracis |  | STERNE34F2 |  | > 200 µg/mL |
| CC1=CC[C@H]2O[C@]1(C)O[C@H]([C@H](C)/C=C(C)/C=C/C(O)=C1/C(=O)CNC1=O)[C@H]2C | Bacillus anthracis |  | 34F2 |  | 3.13 µM |
| CN[C@@H]1[C@H](O)[C@H](NC)[C@H]2O[C@@]3(O)C(=O)C[C@@H](C)O[C@H]3O[C@@H]2[C@H]1O | Streptococcus pyogenes | broth dilution | ATCC700294 |  | 25 µg/mL |
| CC1=NN(CNc2ccccc2[N+](=O)[O-])C(=O)C1=NNn1c(-c2ccccc2)nc2ccccc2c1=O | Vibrio cholerae | broth dilution |  | 24 h | 50.4 µM |
| CC1=CC(=O)[C@H]2O[C@]1(C)O[C@H]([C@H](C)/C=C(C)/C=C/C(O)=C1/C(=O)CNC1=O)[C@H]2C | Bacillus anthracis |  | 34F2 |  | 6.25 µM |
| CCCCCCCC(=O)NP(=O)(O)O | Bacillus anthracis |  | STERNE34F2 |  | > 200 µg/mL |
| CNC(=O)[C@@H](C)[C@H]1C(=O)/C(=C(O)/C=C/C(C)=C/[C@@H](C)[C@H]2O[C@@]3(C)O[C@H](C=C[C@@]34CO4)[C@@H]2C)C(=O)N1[C@@H]1CC[C@H](O)[C@H](C)O1 | Bacillus anthracis |  | 34F2 |  | > 100 µM |
| O=C1NN=C(N=Cc2ccc(O)cc2O)C1=NNn1c(-c2ccccc2)nc2ccccc2c1=O | Vibrio cholerae | broth dilution |  | 24 h | 53.5 µM |
| CCCCCCCCCCCC(=O)C(F)(F)P(=O)(O)O | Bacillus anthracis |  | STERNE34F2 |  | 200 µg/mL |
| CC(/C=C/C(O)=C1/C(=O)CNC1=O)=C\[C@@H](C)[C@H]1O[C@@]2(C)O[C@H](C(=O)[C@@H]3O[C@@]32C)[C@@H]1C | Bacillus anthracis |  | 34F2 |  | 12.5 µM |
| CC1=NN(CNC(=O)c2ccccn2)C(=O)C1=NNn1c(-c2ccccc2)nc2ccccc2c1=O | Vibrio cholerae | broth dilution |  | 24 h | 52 µM |
| CCCCCC/C=C\CCCCCCCCCC(=O)NP(=O)(O)O | Bacillus anthracis |  | STERNE34F2 |  | 100 µg/mL |
